From ChEMBL document CHEMBL3525968, “Use of transporter knockdown Caco-2 cells to investigate the in vitro efflux of statin drugs” (Drug Metab Dispos, 2011) come the findings set out here.

Data set [1] can be described thus: Apparent permeability of the compound in MRP2 knockdown human Caco2 cells at 10 uM up to 120 mins by reverse-phase liquid chromatography with triple-quadrupole tandem mass spectrometry analysis. It counts as ADME, cell-based. Conditions: caco-2, 2 h.
Data set [2] in a line: Apparent permeability of the compound in P-gp knockdown human Caco2 cells at 10 uM up to 120 mins by reverse-phase liquid chromatography with triple-quadrupole tandem mass spectrometry analysis. Conditions: caco-2, 2 h. It counts as ADME, cell-based. For orientation: Passage across Caco-2 layers is used to estimate intestinal permeability.
Data set [3] in a line: Apparent permeability of the compound in vector transfected human Caco2 cells at 10 uM up to 120 mins by reverse-phase liquid chromatography with triple-quadrupole tandem mass spectrometry analysis. It counts as ADME, cell-based. As to conditions: caco-2, 2 h.
The nature of data set [4]: Apparent permeability of the compound in BCRP knockdown human Caco2 cells at 10 uM up to 120 mins by reverse-phase liquid chromatography with triple-quadrupole tandem mass spectrometry analysis. It counts as ADME, cell-based. Conditions: caco-2, 2 h.
Data set [5] deals with MRP2. As to the kind of experiment: Apparent permeability from basolateral to apical side of MRP2 knockdown human Caco2 cells at 10 uM up to 120 mins by reverse-phase liquid chromatography with triple-quadrupole tandem mass spectrometry analysis. It counts as ADME, cell-based, Caco-2. The essentials: (§1)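 Knockdown verified by real-time PCR. Cells grown 3 weeks on collagen-coated polycarbonate Transwells. Bidirectional transport of 10 µM compound in HBSSg pH 7.4, with atenolol and propranolol co-dosed. Receiver sampled at 30–120 min, analysed by LC-MS/MS. Mean ± S.D., n = 3.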

Data set [6] has as its system P-gp. As to the kind of experiment: Apparent permeability from basolateral to apical side of P-gp knockdown human Caco2 cells at 10 uM up to 120 mins by reverse-phase liquid chromatography with triple-quadrupole tandem mass spectrometry analysis. It counts as ADME, cell-based, Caco-2. In outline:
as §1

Data set [7] deals with BCRP. As to the kind of experiment: Apparent permeability from basolateral to apical side of BCRP knockdown human Caco2 cells at 10 uM up to 120 mins by reverse-phase liquid chromatography with triple-quadrupole tandem mass spectrometry analysis. It counts as ADME, cell-based, Caco-2. In outline: as §1
The nature of data set [8]: Apparent permeability from basolateral to apical side of vector transfected human Caco2 cells at 10 uM up to 120 mins by reverse-phase liquid chromatography with triple-quadrupole tandem mass spectrometry analysis. It counts as ADME, cell-based. As to conditions: Caco-2. In outline: as §1
The nature of data set [9]: Efflux ratio of permeability from […] side in P-gp knockdown human Caco2 cells at 10 uM up to 120 mins by reverse-phase liquid chromatography with triple-quadrupole tandem mass spectrometry analysis. It counts as ADME, cell-based. Conditions: caco-2, 2 h. The essentials: (§2)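 Caco-2 (CRL-2102) stably transduced with lentiviral shRNA against P-gp, BCRP or MRP2, or non-targeting shRNA vector control, kept under 10 µg/mL puromycin. Knockdown verified by real-time PCR. Cells grown 3 weeks on collagen-coated polycarbonate Transwells. Bidirectional transport of 10 µM compound in HBSSg pH 7.4, with atenolol and propranolol co-dosed. Receiver sampled at 30–120 min, analysed by LC-MS/MS. Mean ± S.D., n = 3.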

Data set [10] can be described thus: Efflux ratio of permeability from […] side in MRP2 knockdown human Caco2 cells at 10 uM up to 120 mins by reverse-phase liquid chromatography with triple-quadrupole tandem mass spectrometry analysis relative to vector transfected cells. It counts as ADME, cell-based. Conditions: caco-2, 2 h. In outline:
(§3)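 Caco-2 cells stably carrying lentiviral shRNA against MRP2 or non-targeting shRNA (vector control), kept under 10 µg/mL puromycin, knockdown confirmed by real-time PCR. Cells seeded at 60,000 cells/cm2 on collagen-coated polycarbonate Transwell membranes and grown 3 weeks. HBSS with 10 mM HEPES, 15 mM glucose, pH 7.4. Substrate at 10 µM, dosed apical or basolateral. Receiver sampled at 30, 60, 90, 120 min. Quantified by LC-MS/MS. Papp = VR/(A×C0)×dC/dt.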

Data set [11] in a line: Apparent permeability from apical to basolateral side of vector transfected human Caco2 cells at 10 uM up to 120 mins by reverse-phase liquid chromatography with triple-quadrupole tandem mass spectrometry analysis. It counts as ADME, cell-based. Conditions: Caco-2. The essentials: as §3
Data set [12] can be described thus: Efflux ratio of permeability from […] side in BCRP knockdown human Caco2 cells at 10 uM up to 120 mins by reverse-phase liquid chromatography with triple-quadrupole tandem mass spectrometry analysis relative to vector transfected cells. It counts as ADME, cell-based. As to conditions: caco-2, 2 h. The essentials:
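Efflux ratio (B-A over A-B Papp) measured in shRNA knockdown Caco-2 monolayers and in non-targeting vector-control monolayers, both under puromycin selection. 10 µM compound in HBSSg pH 7.4. Receiver sampled 30–120 min, LC-MS/MS. Each knockdown ratio is expressed as a percentage of the vector-control ratio.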

Data set [13] relates to BCRP. Kind of data set: Apparent permeability from apical to basolateral side of BCRP knockdown human Caco2 cells at 10 uM up to 120 mins by reverse-phase liquid chromatography with triple-quadrupole tandem mass spectrometry analysis. It counts as ADME, cell-based, Caco-2. In outline:
as §2

The subject of data set [14] is MRP2. As to the kind of experiment: Efflux ratio of permeability from […] side in MRP2 knockdown human Caco2 cells at 10 uM up to 120 mins by reverse-phase liquid chromatography with triple-quadrupole tandem mass spectrometry analysis. It counts as ADME, cell-based, Caco-2. The essentials:
as §3

Data set [15] relates to P-gp. As to the kind of experiment: Apparent permeability from apical to basolateral side of P-gp knockdown human Caco2 cells at 10 uM up to 120 mins by reverse-phase liquid chromatography with triple-quadrupole tandem mass spectrometry analysis. It counts as ADME, cell-based, Caco-2. In outline:
as §2

Data set [16] can be described thus: Efflux ratio of permeability from […] side in BCRP knockdown human Caco2 cells at 10 uM up to 120 mins by reverse-phase liquid chromatography with triple-quadrupole tandem mass spectrometry analysis. It counts as ADME, cell-based. Conditions: caco-2, 2 h. The essentials: as §2
For data set [17], the system named is MRP2. As to the kind of experiment: Apparent permeability from apical to basolateral side of MRP2 knockdown human Caco2 cells at 10 uM up to 120 mins by reverse-phase liquid chromatography with triple-quadrupole tandem mass spectrometry analysis. It counts as ADME, cell-based, Caco-2. The essentials:
as §3

Data set [18] can be described thus: Apparent permeability from basolateral to apical side of human Caco2 cells up to 120 mins by Michaelis-Menten equation analysis. It counts as ADME, cell-based, Caco-2.

The structures appear in SMILES notation.

On to `CC[C@H](C)C(=O)O[C@H]1C[C@@H](C)C=C2C=C[C@H](C)[C@H](CC[C@@H]3C[C@@H](O)CC(=O)O3)[C@H]21` [LOVASTATIN], for which the Papp result in [1], in data set [2], in data set [3] and in [4] was “impermeable” throughout.

Broadly, the Papp B→A is the apparent permeability from the basolateral to the apical side of a cell layer. Consider `CC(C)n1c(/C=C/C(O)CC(O)CC(=O)[O-])c(-c2ccc(F)cc2)c2ccccc21.[Na+]` (racemic) [FLUVASTATIN SODIUM], for which the Papp result in data set [1] is listed as “impermeable”; in data set [2], “impermeable”; in [3], “permeable”; in [4], “impermeable”. The basolateral-to-apical permeability (Papp B→A) at 2 h, 10 µM in the data set on MRP2 [5] is 48.2 ×10⁻⁶ cm/s; in the data set with P-gp [6], 25.3 ×10⁻⁶ cm/s; in the data set with BCRP [7], 57.3 ×10⁻⁶ cm/s; in [8], 96.1 ×10⁻⁶ cm/s.

What is called Papp A→B is the apparent permeability from the apical to the basolateral side of a cell layer. Broadly, the efflux ratio is the permeability from basolateral to apical divided by that in the opposite direction, in the common usage. Regarding `C[C@H]1O[C@@H](O[C@H]2[C@@H](O)C[C@H](O[C@H]3[C@@H](O)C[C@H](O[C@H]4CC[C@@]5(C)[C@H](CC[C@@H]6[C@@H]5C[C@@H](O)[C@]5(C)[C@@H](C7=CC(=O)OC7)CC[C@]65O)C4)O[C@@H]3C)O[C@@H]2C)C[C@H](O)[C@@H]1O` [DIGOXIN], the Ratio in data set [9] turned out to be 7.4; in data set [10], 121%; in data set [12], 100%; in data set [16] it was 17.7. In addition, the apparent permeability from apical to basolateral (Papp A→B) at 2 h, 10 µM in [11] worked out at 1.14 ×10⁻⁶ cm/s; with BCRP [13], 0.54 ×10⁻⁶ cm/s; in the data set on P-gp [15], 1.59 ×10⁻⁶ cm/s. The Papp B→A at 2 h, 10 µM in the data set on MRP2 [5] came to 19 ×10⁻⁶ cm/s; in the data set on P-gp [6], 11.8 ×10⁻⁶ cm/s; in the data set with BCRP [7], 9.46 ×10⁻⁶ cm/s; in [8], 20.1 ×10⁻⁶ cm/s. For the same compound, in the data set on MRP2 [14], the efflux ratio at 2 h, 10 µM worked out at 21.4.

For the compound `O=C1OC(c2ccc(O)c(S(=O)(=O)[O-])c2)(c2ccc(O)c(S(=O)(=O)[O-])c2)c2c(Br)c(Br)c(Br)c(Br)c21.[Na+].[Na+]` [SULFOBROMOPHTHALEIN SODIUM], the Ratio in [10] is reported as 5%. The values for the apical-to-basolateral permeability (Papp A→B) at 2 h, 10 µM (in [11]; in the data set with MRP2 [17]) were 0.03 ×10⁻⁶ cm/s and 0.34 ×10⁻⁶ cm/s, respectively. For the same compound, the Papp B→A at 2 h, 10 µM in the data set with MRP2 [5] was 0.9 ×10⁻⁶ cm/s; in data set [8] it was 1.45 ×10⁻⁶ cm/s. Moreover, in the data set on MRP2 [14], the efflux ratio at 2 h, 10 µM worked out at 2.6.

One may read the Km as the substrate concentration at which the rate is half of its maximum. On to `CC(C)c1nc(N(C)S(C)(=O)=O)nc(-c2ccc(F)cc2)c1/C=C/[C@@H](O)C[C@@H](O)CC(=O)[O-].CC(C)c1nc(N(C)S(C)(=O)=O)nc(-c2ccc(F)cc2)c1/C=C/[C@@H](O)C[C@@H](O)CC(=O)[O-].[Ca+2]` [ROSUVASTATIN CALCIUM], for which the Papp entry in data set [1] is “impermeable”; in data set [2], “impermeable”; in data set [3] it was “permeable”; in data set [4] it was “impermeable”. In addition, the apparent permeability from basolateral to apical (Papp B→A) at 2 h, 10 µM with MRP2 [5] came out at 6.6 ×10⁻⁶ cm/s; in the data set with P-gp [6] it was 4.6 ×10⁻⁶ cm/s; in the data set on BCRP [7], 5.8 ×10⁻⁶ cm/s; in [8], 14.1 ×10⁻⁶ cm/s. Besides, in data set [18] (Caco-2), the Michaelis constant (Km) at 2 h stood at 98 µM. For the same compound, in data set [18] (caco-2, 2 h), the Vmax stood at 137 pmol/min/cm2.

`C[C@]12CC[C@@H]3c4ccc(OS(=O)(=O)O)cc4CC[C@H]3[C@@H]1CCC2=O` [ESTRONE SULFURIC ACID]: the Ratio in data set [9] stood at 43.6; in data set [10], 128%; in data set [12], 21%; in [16], 10.2. In addition, the Papp A→B at 2 h, 10 µM in data set [11] came to 0.57 ×10⁻⁶ cm/s; in the data set on BCRP [13], 1.03 ×10⁻⁶ cm/s; in the data set on MRP2 [17], 0.54 ×10⁻⁶ cm/s; in the data set with P-gp [15], 0.52 ×10⁻⁶ cm/s. Besides, the Papp B→A at 2 h, 10 µM in the data set with MRP2 [5] stood at 33.5 ×10⁻⁶ cm/s; in the data set with P-gp [6], 22.9 ×10⁻⁶ cm/s; in the data set on BCRP [7], 10.5 ×10⁻⁶ cm/s; in data set [8] it was 27.2 ×10⁻⁶ cm/s. Moreover, the efflux ratio at 2 h, 10 µM in the data set on MRP2 [14] was determined as 62.2.
